MEKK2mut PB1 HTS – signal of MEK5 binding to mutant human MEKK2 PB1 domain; 290,000 compounds, 0.35% hits; percent response, % at 10 µM; bead flow cytometry, Alexa488-MEK5 binding to MEKK2 mutant; in the data active = percent response above about 24%, passing the limit was not always enough
MEKK2wt PB1 HTS – raises or lowers MEK5 binding to wildtype human MEKK2 PB1 domain; Q9Y2U5; bead flow cytometry, Alexa488-MEK5 binding to MEKK2 WT; actives lie on both sides; binding response (% of control), % at 10 µM; 290,000 compounds, 1.1% hits; in the data active = binding response below about 67% or above about 130%
Arrestin-AP2 inh – blocks beta-arrestin peptide binding to AP2 adaptin; FITC-arrestin peptide / GST-AP2 beads, flow cytometry; AP2 beta2 appendage carries R879A mutation; inhibition, % at 10 µM; 340,000 compounds, 0.31% hits;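 active = inhibition above a set limit, near 3 SD of compounds lacking own fluorescence, cut at about 54% in these data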;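 note: plate controls were DMSO wells for no effect and 5 µM unlabelled arrestin peptide for full effect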
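System: GST-AP2 R879A glutathione beads; medium: PBS, Tween 20 0.05%, BSA 0.1%; reagent: fluorescein-tagged arrestin peptide at 50 nM final; schedule: pre-incubation 12 min, peptide binding 1 h, room temperature; detection: flow cytometry, FL1 (488/535 nm); read-out: inhibition as reduced fluorescein signal on beads, percent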
MEKK3 PB1 HTS – modulators (inhibitors or enhancers) of MEK5 binding to human MEKK3 PB1 domain. Q99759. bead-based flow cytometry, Alexa488-MEK5 binding to MEKK3; actives lie on both sides; 0 = blocked by unlabeled MEK5, 100 = vehicle. AID 1529. binding response (% of control), % at 10 µM. 290,000 compounds, 1.4% hits;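 active = binding response more than 3 SD above or below the average of its plate-row segment, actives on both sides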;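 note: Alexa488 bead fluorescence after subtracting the streptavidin-only scavenger bead signal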
Target sequence (Q99759 whole entry, looked up, the tested form may be a part): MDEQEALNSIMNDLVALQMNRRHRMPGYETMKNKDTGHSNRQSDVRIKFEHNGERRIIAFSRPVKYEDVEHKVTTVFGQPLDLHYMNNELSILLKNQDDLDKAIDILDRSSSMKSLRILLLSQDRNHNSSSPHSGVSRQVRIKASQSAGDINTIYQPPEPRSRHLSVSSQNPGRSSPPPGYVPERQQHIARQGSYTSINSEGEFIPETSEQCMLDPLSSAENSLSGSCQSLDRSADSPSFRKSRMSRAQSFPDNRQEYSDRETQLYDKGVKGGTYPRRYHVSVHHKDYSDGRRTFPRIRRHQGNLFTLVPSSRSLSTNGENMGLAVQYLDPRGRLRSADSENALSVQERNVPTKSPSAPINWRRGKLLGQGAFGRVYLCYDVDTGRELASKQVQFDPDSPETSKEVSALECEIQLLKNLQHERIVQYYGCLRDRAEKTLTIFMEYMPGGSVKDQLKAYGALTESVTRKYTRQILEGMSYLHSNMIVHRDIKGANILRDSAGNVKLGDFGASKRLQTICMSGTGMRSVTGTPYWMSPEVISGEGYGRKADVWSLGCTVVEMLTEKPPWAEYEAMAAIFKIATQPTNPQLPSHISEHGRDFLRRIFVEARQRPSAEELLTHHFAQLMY
MEKK2wt confirm – raises or lowers MEK5 binding to wildtype human MEKK2, retest; shares compounds with MEKK3 PB1 HTS; bead flow cytometry, Alexa488-MEK5 binding to MEKK2 WT; actives lie on both sides; binding response (% of control), % at 10 µM; 5,900 compounds, 2.4% hits; in the data active = binding response below about 16% or above about 210%; inactive = in between
MEKK2mut confirm – signal of MEK5 binding to mutant human MEKK2, retest. shares compounds with MEKK3 PB1 HTS. bead flow cytometry, Alexa488-MEK5 binding to MEKK2 mutant. percent response, % at 10 µM. 5,900 compounds, 2% hits. AID 1893; in the data active = percent response mostly above about 71%, no sharp cut-off; inactive = mostly below about 38%;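 note: higher means compound restores mutant binding toward wildtype level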
MEKK3-MEK5 inh – confirmation of inhibitors of MEK5 binding to human MEKK3 | AID 1894 | shares compounds with MEKK3 PB1 HTS | 5,900 compounds, 1.8% hits | binding response (% of control), % at 10 µM | bead flow cytometry, Alexa488-MEK5 binding to MEKK3; active compounds read low;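 active = binding response below 72% of control, or above a set upper limit, though filed actives all read lower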;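 note: 100% = DMSO only wells and 0% = binding blocked by excess unlabeled MEK5; lower values mean stronger disruption of MEK5 binding to MEKK3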
Active calls of the source: *; / = no result shown; [ ] = another dose, or the depositor's remark. An excerpt weighted towards active compounds, which were near 2.3% of everything screened.

SMILES	MEKK2mut PB1 HTS	MEKK2wt PB1 HTS	Arrestin-AP2 inh	MEKK3 PB1 HTS	MEKK2wt confirm	MEKK2mut confirm	MEKK3-MEK5 inh
O=C(CSc1ccccc1C(=O)NCc1ccccc1)NC1CCCCCCC1	0	101	4	131*	101	-5	102
COc1ccccc1-n1c(CNC(=O)c2cccc([N+](=O)[O-])c2C)n[nH]c1=S	-33	36*[inhibitor]	15	26*[inhibitor]	96	1	98
COC(=O)c1ccccc1NC(=O)NCc1ccncc1	-6	93	-2	103	/	/	/
Cc1c(CN2CCC(CO)(Cc3cccc(C(F)(F)F)c3)CC2)c2ccccc2n1C	44	165*	0	108	137	11	99
Nc1c(C(=O)C2CC2)sc2nc(-c3cccs3)cc(C(F)(F)F)c12	-1	59*[inhibitor]	18	95	85	-7	101
CN(C)S(=O)(=O)c1ccc(C(=O)Nc2ccn(C)n2)cc1	2	99	0	101	/	/	/
CNC(=S)N1CCn2cccc2C1c1cc(OC)c(OC)c(OC)c1 (configuration not stated)	-3	81	7	57*[inhibitor]	96	-3	99
CCCOc1ccc(N2C(=O)CC(NNC(=O)c3ccc(COc4ccccc4)o3)C2=O)cc1 (configuration not stated)	3	99	0	142*	98	-4	97
CC(C)c1nc2cc(C(=O)N3CCNC(=O)C3c3cccc(F)c3)ccc2o1 (configuration not stated)	-6	92	-7	92	/	/	/
NC(=O)C(c1ccccn1)c1ncc(C(F)(F)F)cc1Cl (configuration not stated)	-14	52	18	40*[inhibitor]	101	-1	103
COc1ccc(Cl)cc1NC(=O)C[n+]1ccccc1	3	108	-12	105	/	/	/
COc1ccc2c(C)cc(SCC#N)nc2c1	38*	58*[inhibitor]	16	102	101	-8	103
CC(NC(=O)Nc1ccc(Cl)c(Cl)c1)C(c1ccccc1)N1CCOCC1 (configuration not stated)	0	110	-1	139*	110	0	104
CCC(=O)Nc1ccc(N2CCCCC2)c(C(=O)Nc2ccc(OC)cc2)c1	0	98	-7	100	/	/	/
CCOC(=O)Cc1csc(NC(=O)c2ccc(OC)c(OC)c2)n1	-42	0.0*[inhibitor]	9	1.0*[inhibitor]	96	1	99
Oc1ccccc1CNc1ccc2c(c1)OCCO2	0	94	20	102	/	/	/
CCN1CCN(C(=O)C(Cc2ccccc2)NC(=O)c2ccc(Cl)c(S(=O)(=O)N(C)C)c2)CC1 (configuration not stated)	/	/	-4	/	/	/	/
CCOc1ccc(C(=O)SC2=NCCS2)cc1	-1	102	27	99	/	/	/
COc1ccc(CN2CCN(CC(O)Cn3c4ccccc4c4ccccc43)CC2)cc1 (configuration not stated)	0	111	-4	93	/	/	/
CC(C)(C)S(=O)(=O)c1cnc(-c2cnccn2)nc1N	29	114	0	134*	94	-6	98
CN(C)CCN(C(=O)c1cc(Cl)sc1Cl)c1nc2ccc(F)cc2s1	25	118	-3	112	/	/	/
Cc1ccc(-c2nnc(SCC(=O)Nc3cccc(C(=O)N4CCOCC4)c3)n2C)cc1	-2	94	2	91	/	/	/
OCCNCc1ccc(OCc2ccc(Cl)cc2Cl)cc1	27	138*	-3	101	124	6	98
COc1ccc(NC(=O)c2nc[nH]c2C(=O)N2CCC(C)CC2)cc1	-7	101	2	75*[inhibitor]	100	-1	101
COc1ccc(S(=O)(=O)NCc2cc(-c3ccccc3Cl)no2)cc1	-1	103	-2	106	/	/	/
SMILES	MEKK2mut PB1 HTS	MEKK2wt PB1 HTS	Arrestin-AP2 inh	MEKK3 PB1 HTS	MEKK2wt confirm	MEKK2mut confirm	MEKK3-MEK5 inh
COc1cccc(CNC(=O)CCCCCn2c(=S)[nH]c3ccc(N4CCOCC4)cc3c2=O)c1	-1	105	/	130*	96	-7	98
COc1ccc(S(=O)Cc2ccc(C(=O)NCc3cccc(OC)c3)o2)cc1 (configuration not stated)	-1	93	8	93	/	/	/
CCc1cccc2c(C(=O)COC(=O)c3cccc(S(=O)(=O)N(C)C4CCCCC4)c3)c[nH]c12	2	100	21	132*	116	6	96
COc1ccc(CCNC(=O)CCCN2C(=O)C(c3ccccc3)Oc3cccnc32)cc1OC (configuration not stated)	-6	96	-7	97	/	/	/
Cc1cc(NC(=O)Nc2ccccc2[N+](=O)[O-])n(C)n1	3	104	-6	103	/	/	/
C[n+]1ccn(CC(=O)c2cccs2)c1	10	102	8	100	/	/	/
Cc1cc(C)c[n+](CC(=O)c2ccc(C)c([N+](=O)[O-])c2)c1	3	108	16	97	/	/	/
CCCn1c(N2CCN(C(=O)N3CCCCC3)CC2)nc2ccccc21	-18	2.0*[inhibitor]	7	2.0*[inhibitor]	104	1	101
O=C(Nc1nncs1)c1ccc(S(=O)(=O)c2ccccc2)cc1	6	119	7	123*	105	0	107
O=C(Nc1ccc(NC(=O)c2cccs2)cc1Cl)c1ccco1	-2	99	27	98	/	/	/
O=C(CCNC(=O)OCc1ccccc1)NC1CCCCC1	3	105	6	135*	94	3	100
CN(C)CCCN(C(=O)CCc1ccccc1)c1nc2ccc(Br)cc2s1	43	233*	-1	113	176	42	108
CC1C(=O)N2CCCc3cc(NC(=O)COc4ccc(Cl)cc4)cc1c32 (configuration not stated)	/	/	34	/	/	/	/
C/C=N/NC(=O)CCNC(=O)c1ccccc1	2	103	2	104	/	/	/
Cc1cc([N+](=O)[O-])cc2c1NC(=O)C2(O)N1CCCCCC1 (configuration not stated)	2	118	0	163*	111	4	106
O=C(COC(=O)c1cccnc1Cl)c1ccccc1	2	98	-4	98	/	/	/
Nc1o[nH]c(=O)c1C1CCCCC1	/	/	12	/	/	/	/
O=C(Nc1cc([N+](=O)[O-])ccc1F)C1CC1	1	102	-4	130*	97	-13	100
CN1CCN(c2nc3cc(C(F)(F)F)ccc3n3cccc23)CC1	4	140*	7	103	135	19	109
COc1ccc(S(=O)(=O)N2CC(C(=O)O)Oc3ccc(Cl)cc32)cc1 (configuration not stated)	36*	131	-17	90	98	-3	102
COc1cccc(NC(=O)CSc2nnc(Cn3cnc([N+](=O)[O-])n3)n2C)c1	2	96	-16	107	/	/	/

Screening results as filed in PubChem BioAssay.
